Test results from ChEMBL document CHEMBL2417372, “Design, synthesis, and mechanism of action of 2-(3-hydroxy-5-methoxyphenyl)-6-pyrrolidinylquinolin-4-one as a potent anticancer lead” (Bioorg Med Chem Lett, 2013).
pIC50: −log10 of the molar value. Active and inactive are the calls of the source. The rule behind the calls is not given here.

Columns and labels:
[1] = Cytotoxicity against human Hep3B cells after 48 hrs; type: functional, cell-based, Hep 3B2
Summary of the method: (§1)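 MTT viability assay on log-phase cells at 37 °C, exposed to compound or DMSO vehicle for 48 h. MTT (1 mg/mL in PBS) was then added for 2 h, and absorbance was read at 570 nm with 630 nm correction. IC50 is the concentration giving 50% proliferation inhibition. Cells were cultured in 5% CO2: HL-60 in RPMI-1640 with 10% FBS; Hep3B in DMEM/F12 with 10% FBS; Detroit 551 in DMEM with 10% FBS.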

[2] = tested on: HL-60; assay: Cytotoxicity against human HL60 cells after 48 hrs; type: functional, cell-based; details: HL-60, 48 h; summary of the method: as §1
[3] = tested on: NCI-H460; assay: Cytotoxicity against human NCI-H460 cells after 48 hrs; type: functional, cell-based; details: NCI-H460, 48 h
[4] = target: T1, Tubulin (Homo sapiens) (UniProt P68371+Q9H4B7+P0DPH7+P68366+Q13509+Q71U36+P04350+Q3ZCM7+P07437+P68363+Q9BQE3+Q6PEY2+Q13885+Q9BVA1+Q9BUF5); assay: Inhibition of tubulin polymerization in human NCI-H522 cells assessed as beta-tubulin accumulation in cytoskeletal fraction at 100 nM after 24 hrs by Western blot analysis; type: cell-based
Summary of the method: (§2)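 NCI-H522 cells were exposed for 24 h to compound (10, 30 or 100 nM) or DMSO vehicle. They were then lysed 5 min at 37 °C in hypotonic buffer (1 mM MgCl2, 2 mM EGTA, 0.5% NP-40, protease inhibitors, 20 mM Tris-HCl pH 6.8) and centrifuged at 15,000 × g for 10 min at 25 °C. α- and β-tubulin were assessed in the cytoskeletal fraction.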

[5] = target: T1, Tubulin (Homo sapiens); assay: Inhibition of tubulin polymerization in human NCI-H522 cells assessed as alpha-tubulin accumulation in cytoskeletal fraction at 100 nM after 24 hrs by Western blot analysis; type: cell-based; summary of the method: as §2
[6] = target: Tubulin (Sus scrofa) (UniProt P02554+P02550); details: 1 uM
[7] = tested on: Detroit 551; assay: Cytotoxicity against human Detroit 551 cells after 48 hrs; type: cell-based; details: Detroit 551, 48 h; summary of the method: as §1

Sequence of Tubulin (Sus scrofa) (P02550 whole entry, looked up): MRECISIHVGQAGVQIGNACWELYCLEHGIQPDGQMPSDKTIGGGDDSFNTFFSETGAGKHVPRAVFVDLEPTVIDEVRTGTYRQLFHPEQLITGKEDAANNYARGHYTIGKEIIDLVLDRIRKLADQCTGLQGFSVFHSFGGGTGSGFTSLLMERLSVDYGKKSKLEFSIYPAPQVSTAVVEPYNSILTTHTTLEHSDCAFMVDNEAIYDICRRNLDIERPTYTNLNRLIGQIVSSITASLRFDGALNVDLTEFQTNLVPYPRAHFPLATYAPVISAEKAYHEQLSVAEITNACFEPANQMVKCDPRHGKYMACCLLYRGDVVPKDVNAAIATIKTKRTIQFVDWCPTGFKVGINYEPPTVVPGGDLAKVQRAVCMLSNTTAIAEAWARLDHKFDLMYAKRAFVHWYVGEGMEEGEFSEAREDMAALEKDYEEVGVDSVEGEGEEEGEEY
Sequence of Tubulin (Sus scrofa) (P02554 whole entry, looked up): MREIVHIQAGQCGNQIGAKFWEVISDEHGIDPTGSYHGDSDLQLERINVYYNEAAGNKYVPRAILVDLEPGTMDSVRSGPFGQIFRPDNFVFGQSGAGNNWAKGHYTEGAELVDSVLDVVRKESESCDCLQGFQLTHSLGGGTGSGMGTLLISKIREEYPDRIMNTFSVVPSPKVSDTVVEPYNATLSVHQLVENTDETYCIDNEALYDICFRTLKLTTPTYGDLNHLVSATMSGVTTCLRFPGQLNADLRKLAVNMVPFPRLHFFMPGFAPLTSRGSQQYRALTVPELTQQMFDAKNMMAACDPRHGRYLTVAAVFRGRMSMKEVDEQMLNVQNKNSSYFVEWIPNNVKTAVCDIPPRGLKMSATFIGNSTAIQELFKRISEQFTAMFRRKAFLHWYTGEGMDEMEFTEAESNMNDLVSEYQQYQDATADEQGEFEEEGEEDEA

| Compound | pIC50 [1] | pIC50 [2] | pIC50 [3] | inhibition [4] | inhibition [5] | inhibition [6] | pIC50 [7] |
| --- | --- | --- | --- | --- | --- | --- | --- |
| CCOc1cc(O)cc(-c2cc(=O)c3cc4c(cc3[nH]2)OCO4)c1 | 4.60 | 6.30 | < 4.60 |  |  |  |  |
| CC[C@]1(O)C[C@@H]2CN(CCc3c([nH]c4ccccc34)[C@@](C(=O)OC)(c3cc4c(cc3OC)N(C)[C@H]3[C@@](O)(C(=O)OC)[C@H](OC(C)=O)[C@]5(CC)C=CCN6CC[C@]43[C@@H]65)C2)C1 |  |  |  | Active | Active | Active |  |
| CCOc1cc(O)cc(-c2cc(=O)c3cc(N4CCCC4)ccc3[nH]2)c1 | 7.15 | 7.70 | 6.23 |  |  |  | 4.88 |
| Oc1cccc(-c2cc(O)c3cc4c(cc3n2)OCO4)c1 | 5.98 | 6.60 | 4.77 |  |  |  | 4.66 |
| O=c1cc(-c2cc(O)cc(O)c2)[nH]c2ccc(N3CCCC3)cc12 | 5.80 | 6.47 | 4.86 |  |  |  | < 4.60 |
| O=c1cc(-c2ccc(O)cc2)[nH]c2cc3c(cc12)OCO3 | 4.65 | 5.49 | < 4.00 |  |  |  | 4.39 |
| O=c1cc(-c2ccccc2O)[nH]c2cc3c(cc12)OCO3 | 5.09 | 5.12 | 4.72 |  |  |  | 4.31 |
| COc1cc(O)cc(-c2cc(=O)c3cc(N4CCOCC4)ccc3[nH]2)c1 | 5.22 | 5.41 | < 4.00 |  |  |  | < 4.00 |
| COc1cc(O)cc(-c2cc(=O)c3cc(N(C)C)ccc3[nH]2)c1 | 5.21 | 6.66 | < 4.30 |  |  |  | < 4.30 |
| CC[C@]1(O)C[C@H]2CN(CCc3c([nH]c4ccccc34)[C@@](C(=O)OC)(c3cc4c(cc3OC)N(C=O)[C@H]3[C@@](O)(C(=O)OC)[C@H](OC(C)=O)[C@]5(CC)C=CCN6CC[C@]43[C@@H]65)C2)C1 |  |  |  | Active | Active | Active |  |
| O=c1cc(-c2cc(O)cc(O)c2)[nH]c2cc3c(cc12)OCO3 | < 4.60 | 5.06 | < 4.60 |  |  |  |  |
| COc1cc(O)cc(-c2cc(=O)c3cc4c(cc3[nH]2)OCO4)c1 | < 4.30 | 6.30 | < 4.30 |  |  |  | < 4.30 |
| COc1cccc(-c2cc(O)c3cc4c(cc3n2)OCO4)c1 | 7.10 | 7.10 | 6.70 |  |  |  | 5.32 |
